Source: ChEMBL document CHEMBL2417474, “Synthesis, antiproliferative and anti-inflammatory activities of some novel 6-aryl-2-(p-(methanesulfonyl)phenyl)-4,5-dihydropyridazi-3(2H)-ones” (Eur J Med Chem, 2013)

How the values were obtained:
Assay type in all cases: functional
PC-3 [1] = assay: Growth inhibition of human PC3 cells after 48 hrs by sulforhodamine B assay; conditions: PC-3, 48 h
Summary of the method: (§1)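 NCI 60-cell-line panel. Cells were grown in medium with 5% fetal calf serum and 2 mM L-glutamine, then preincubated 24 h in plates. Compounds were added from DMSO at five 10-fold concentrations from 100 to 0.01 µM and left on cells continuously for 48 h. Cell growth was read by sulforhodamine B protein stain. GI50 is the concentration that halves net protein increase relative to control cells.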

NCI-H522 = assay: Growth inhibition of human NCI-H522 cells assessed as cell growth at 10 uM after 48 hrs by sulforhodamine B assay; conditions: NCI-H522, 48 h, read-out: Activity
LOX IMVI = assay: Growth inhibition of human LOXIMVI cells assessed as cell growth at 10 uM after 48 hrs by sulforhodamine B assay; conditions: read-out: Activity
[2] = Growth inhibition of human Hs 578T cells after 48 hrs by sulforhodamine B assay
Summary of the method: (§2)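 NCI 60-cell-line panel grown in RPMI-type medium with 5% fetal calf serum and 2 mM L-glutamine. Cells preincubated 24 h, then exposed continuously for 48 h to compound in DMSO at 10^-4 to 10^-8 M (five 10-fold levels). Growth read by SRB protein stain. GI50 is the concentration giving a 50% reduction in net protein increase relative to control cells.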

MDA-MB-468 = assay: Growth inhibition of human MDA-MB-468 cells after 48 hrs by sulforhodamine B assay; conditions: MDA-MB-468, 48 h; summary of the method: as §1
SK-MEL-5 = assay: Growth inhibition of human SK-MEL-5 cells assessed as cell growth at 10 uM after 48 hrs by sulforhodamine B assay; conditions: SK-MEL-5, 48 h, read-out: Activity
SNB-19 = assay: Growth inhibition of human SNB19 cells after 48 hrs by sulforhodamine B assay; conditions: SNB-19, 48 h; summary of the method: as §1
A549 = assay: Growth inhibition of human A549/ATCC cells assessed as cell growth at 10 uM after 48 hrs by sulforhodamine B assay; conditions: A549, 48 h, read-out: Activity
SF-268 = assay: Growth inhibition of human SF268 cells assessed as cell growth at 10 uM after 48 hrs by sulforhodamine B assay; conditions: SF-268, 48 h, read-out: Activity
MDA-MB-435 = assay: Growth inhibition of human MDA-MB-435 cells assessed as cell growth at 10 uM after 48 hrs by sulforhodamine B assay; conditions: MDA-MB-435, 48 h, read-out: Activity
ACHN = assay: Growth inhibition of human ACHN cells after 48 hrs by sulforhodamine B assay; summary of the method: as §2
786-0 = assay: Growth inhibition of human 786-0 cells assessed as cell growth at 10 uM after 48 hrs by sulforhodamine B assay; conditions: 786-0, 48 h, read-out: Activity
MCF7 = assay: Growth inhibition of human MCF7 cells after 48 hrs by sulforhodamine B assay; conditions: MCF7, 48 h; summary of the method: as §2
MOLT-4 = assay: Growth inhibition of human MOLT4 cells after 48 hrs by sulforhodamine B assay; conditions: MOLT-4, 48 h; summary of the method: as §1
CAKI-1 = assay: Growth inhibition of human CAKI-1 cells after 48 hrs by sulforhodamine B assay; conditions: CAKI-1, 48 h; summary of the method: as §2
HL-60(TB) = assay: Growth inhibition of human HL-60(TB) cells assessed as cell growth at 10 uM after 48 hrs by sulforhodamine B assay; conditions: HL-60, 48 h, read-out: Activity
RPMI-8226 = assay: Growth inhibition of human RPMI8226 cells after 48 hrs by sulforhodamine B assay; conditions: RPMI-8226, 48 h; summary of the method: as §1
SN12C [3] = assay: Growth inhibition of human SN12C cells after 48 hrs by sulforhodamine B assay
Summary of the method: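 Part of the NCI 60-cell-line panel. Cells were grown in 1640 medium with 5% fetal calf serum and 2 mM L-glutamine, then preincubated 24 h before compound was added. Compounds in DMSO were tested at five concentrations (100, 10, 1, 0.1, 0.01 µM) with 48 h continuous exposure. Read-out was SRB protein staining; GI50 is the concentration halving the net protein increase versus control.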

[4] = Growth inhibition of human HCC2998 cells assessed as cell growth at 10 uM after 48 hrs by sulforhodamine B assay; conditions: HCC 2998, 48 h, read-out: Activity
SN12C [5] = assay: Growth inhibition of human SN12C cells assessed as cell growth at 10 uM after 48 hrs by sulforhodamine B assay; conditions: read-out: Activity
Rattus norvegicus = assay: Antiinflammatory activity in Wistar rat assessed as inhibition of carrageenan-induced paw edema at 0.05 mmol/kg, po administered 30 mins prior challenge measured after 5 hrs
Summary of the method: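 Wistar rats of either sex, 150–175 g, fasted 16 h, 6 per group. Dosed orally at 0.05 mmol/kg, suspended in 1% CMC in water (10 ml/kg). 30 min later, 0.1 ml of 1% carrageenan in saline injected subplantar into the left hind paw. Paw volume read by plethysmometer at 0, 3 and 5 h. % inhibition = (1 − Vt/Vc) × 100 against the vehicle group.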

TK-10 = assay: Growth inhibition of human TK10 cells after 48 hrs by sulforhodamine B assay; conditions: TK-10, 48 h
Summary of the method: (§3)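 NCI 60-line panel. Cells were grown in medium with 5% fetal calf serum and 2 mM L-glutamine and preincubated 24 h in plates. Compound in DMSO was added at 10^-4 to 10^-8 M (five 10-fold levels), with continuous exposure for 48 h. Growth was read by SRB protein staining. GI50 is the concentration giving 50% reduction in net protein increase versus control cells.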

PC-3 [6] = assay: Growth inhibition of human PC3 cells assessed as cell growth at 10 uM after 48 hrs by sulforhodamine B assay; conditions: PC-3, 48 h, read-out: Activity
UACC-257 = assay: Growth inhibition of human UACC257 cells assessed as cell growth at 10 uM after 48 hrs by sulforhodamine B assay; conditions: UACC-257, 48 h, read-out: Activity
Summary of the method: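 Single-dose NCI screen. Tumor lines were cultured in medium with 5% fetal calf serum and 2 mM L-glutamine, preincubated 24 h, then given compound in DMSO. After 48 h continuous exposure, cell growth was estimated by sulforhodamine B protein assay.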

COLO 205 = assay: Growth inhibition of human COLO205 cells after 48 hrs by sulforhodamine B assay; conditions: COLO 205, 48 h; summary of the method: as §2
U-251 = assay: Growth inhibition of human U251 cells after 48 hrs by sulforhodamine B assay; conditions: U-251, 48 h; summary of the method: as §3
[7] = read-out: LC50 (the source's name)

CCc1ccc(C2=NN(c3ccc(S(C)(=O)=O)cc3)C(=O)CC2)cc1
GI50 (PC-3 [1]): 2.76 µM
LC50 (PC-3 [1]): > 100 µM
TGI (PC-3 [1]): > 100 µM
growth at 10 µM (NCI-H522): -1.27%
growth at 10 µM (LOX IMVI): 35%
GI50 [2]: 0.83 µM
LC50 (concentration giving 50% net cell kill) [2]: > 100 µM
TGI [2]: 6.89 µM
GI50 (MDA-MB-468): 3.75 µM
LC50 (concentration killing 50% of cells) (MDA-MB-468): > 100 µM
TGI (MDA-MB-468): 31.2 µM
growth at 10 µM (SK-MEL-5): 10.7%
GI50 (SNB-19): 0.13 µM
TGI (SNB-19): > 100 µM
CC50 (SNB-19; [7]): > 100 µM
growth at 10 µM (A549): 35.6%
growth at 10 µM (SF-268): 42.8%
growth at 10 µM (MDA-MB-435): -24.3%
GI50 (ACHN): 8.59 µM
LC50 (concentration killing 50% of starting cells) (ACHN): > 100 µM
TGI (ACHN): > 100 µM
growth at 10 µM (786-0): 36.5%
GI50 (MCF7): 3.13 µM
LC50 (concentration killing 50% of cells) (MCF7): > 100 µM
TGI (MCF7): > 100 µM
GI50 (MOLT-4): 3.52 µM
LC50 (MOLT-4): > 100 µM
TGI (MOLT-4): 6.75 µM
GI50 (CAKI-1): 1 µM
LC50 (lethal concentration, 50% cell kill) (CAKI-1): > 100 µM
TGI (CAKI-1): 8.22 µM
growth at 10 µM (HL-60(TB)): 6.73%
GI50 (RPMI-8226): 0.42 µM
TGI (RPMI-8226): > 100 µM
CC50 (RPMI-8226; [7]): > 100 µM
GI50 (SN12C [3]): 4.81 µM
LC50 (SN12C [3]): > 100 µM
TGI (SN12C [3]): > 100 µM
growth at 10 µM [4]: 46.6%
growth at 10 µM (SN12C [5]): 31.4%
inhibition in vivo at 50 µmol/kg (Rattus norvegicus): 65.7%
GI50 (TK-10): 8.31 µM
TGI (TK-10): > 100 µM
CC50 (TK-10; [7]): > 100 µM
growth at 10 µM (PC-3 [6]): 56.6%
growth at 10 µM (UACC-257): 59.1%
GI50 (COLO 205): 1.02 µM
TGI (COLO 205): 12.6 µM
CC50 (COLO 205; [7]): 83.8 µM
GI50 (U-251): 1.91 µM
TGI (U-251): > 100 µM
CC50 (U-251; [7]): > 100 µM

O=c1[nH]cc(F)c(=O)[nH]1 [FLUOROURACIL]
GI50 (PC-3 [1]): 2.36 µM
GI50 [2]: 9.77 µM
GI50 (SNB-19): 3.81 µM
GI50 (ACHN): 0.29 µM
GI50 (MCF7): 0.07 µM
GI50 (MOLT-4): 0.35 µM
GI50 (CAKI-1): 0.07 µM
GI50 (RPMI-8226): 0.04 µM
GI50 (SN12C [3]): 0.49 µM
GI50 (TK-10): 1.12 µM
GI50 (COLO 205): 0.15 µM
GI50 (U-251): 0.9 µM
